Reference: ChEMBL document CHEMBL3853307, “Anti-inflammatory Effect of Methyl Gallate on Experimental Arthritis: Inhibition of Neutrophil Recruitment, Production of Inflammatory Mediators, and Activation of Macrophages” (J Nat Prod, 2016)
The source made the active and inactive calls. No cut-off for these calls is given here.

Tests used:
[1] = tested on: Mus musculus; assay: Antiinflammatory activity in C57BL/6 mouse assessed as inhibition of zymosan-induced total leukocyte recruitment in synovial cavity at 0.7 to 70 mg/kg, po administered 1 hr prior to zymosan challenge measured after 6 to 24 hrs by particle counting method; format: functional, organism-based
Method in brief: (§1)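 Male C57BL/6 mice, fasted overnight, dosed orally (vehicle saline/water, 200 μL) or i.p. 1 h before zymosan (500 μg in 25 μL saline, i.a., left knee). Knee swelling measured as change in transverse diameter from basal by digital caliper (mm). Synovial washes (PBS/EDTA) counted on a particle counter; differentials from May-Grünwald-Giemsa cytospins, cells ×10^5/cavity. Sampled at 6 and/or 24 h; seven mice/group.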

[2] = tested on: Mus musculus; assay: Antiinflammatory activity in C57BL/6 mouse assessed as inhibition of zymosan-induced neutrophils recruitment in synovial cavity at 0.7 to 70 mg/kg, po administered 1 hr prior to zymosan challenge measured after 6 to 24 hrs by Grunwald-Giemsa-stained cytospin smear; format: functional, organism-based; method in brief: as §1
[3] = tested on: Mus musculus; assay: Antiinflammatory activity in C57BL/6 mouse assessed as inhibition of zymosan-induced paw edema at 10 to 50 mg/kg, po administered 1 hr prior to zymosan challenge measured after 4 hrs by plethysmography; format: functional, organism-based
Method in brief: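 C57BL/6 mice dosed orally (1−50 mg/kg) before intraplantar zymosan (100 μg/paw in 50 μL saline); contralateral paw got saline. Volume measured by plethysmography at 4 h, edema taken as right minus left paw (μL).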

[4] = tested on: Mus musculus; assay: Antiinflammatory activity in zymosan-induced C57BL/6 mouse pleurisy model assessed as reduction in neutrophil influx in thoracic cavity at 10 to 50 mg/kg, po administered 1 hr prior to zymosan challenge measured after 4 hrs using Grunwald-Giemsa-stained cytospin smear by light microscopy; format: functional, organism-based
Method in brief: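 Oral pretreatment 1 h before intrathoracic zymosan (100 μg/cavity in 100 μL saline). Cavities washed at 4 h with 1 mL PBS/10 mM EDTA. Total leukocytes counted on a particle counter, differentials from May-Grünwald-Giemsa cytospins (×10^6/cavity). Supernatant after 400g 10 min assayed for total protein by Bradford.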

[5] = tested on: Mus musculus; assay: Antiinflammatory activity in C57BL/6 mouse assessed as inhibition of zymosan-induced knee joint edema formation at 7 mg/kg, po administered 1 hr prior to zymosan challenge measured at 24 hrs relative to control; format: functional; conditions: C57BL/6, Knee joint; method in brief: as §1
[6] = tested on: Mus musculus; assay: Antiinflammatory activity in C57BL/6 mouse assessed as inhibition of zymosan-induced neutrophil migration in articular cavity at 7 mg/kg, po administered 1 hr prior to zymosan challenge measured at 6 hrs relative to control; format: functional; conditions: C57BL/6, po; method in brief: as §1
[7] = tested on: Mus musculus; assay: Antiinflammatory activity in C57BL/6 mouse assessed as inhibition of zymosan-induced neutrophil migration in articular cavity at 7 mg/kg, po administered 1 hr prior to zymosan challenge measured at 24 hrs relative to control; format: functional; conditions: C57BL/6, po; method in brief: as §1
[8] = tested on: Mus musculus; assay: Antiinflammatory activity in C57BL/6 mouse assessed as inhibition of zymosan-induced mononuclear cells migration in articular cavity at 7 mg/kg, po administered 1 hr prior to zymosan challenge measured at 6 to 24 hrs; format: functional, organism-based; method in brief: as §1
[9] = tested on: Mus musculus; assay: Antiinflammatory activity in C57BL/6 mouse assessed as inhibition of zymosan-induced synovial hyperplasia at 7 mg/kg, po administered 1 hr prior to zymosan challenge measured at 6 to 24 hrs by hematoxylin and eosin staining-based optical microscopy; format: functional, organism-based
Method in brief: (§2)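 Mice dosed orally or i.p. 1 h before i.a. zymosan (500 μg/cavity) or saline. Whole knees taken at 6 and 24 h from six mice, fixed in 10% formalin 48 h, decalcified in 10% EDTA/PBS 1−2 weeks, paraffin-embedded. 5 μm sections H&E-stained and examined by light microscopy. Parameter scores summed into an arthritis index; means ± SEM, two experiments.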

[10] = tested on: Mus musculus; assay: Antiinflammatory activity in C57BL/6 mouse assessed as inhibition of zymosan-induced infiltration of inflammatory cells into synovial tissue at 7 mg/kg, po administered 1 hr prior to zymosan challenge measured at 6 to 24 hrs by hematoxylin and eosin staining-based optical microscopy; format: functional, organism-based; method in brief: as §2
[11] = tested on: Mus musculus; assay: Antiinflammatory activity in C57BL/6 mouse assessed as inhibition of zymosan-induced TNFalpha production in cell-free supernatant of knee joint synovial washes at 7 mg/kg, po administered 1 hr prior to zymosan challenge measured at 6 to 24 hrs by sandwich ELISA method; format: functional, organism-based
Method in brief: (§3)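 Male C57BL/6 mice (18−22 g), fasted overnight, dosed orally (in filtered water, 200 μL) or i.p. 1 h before i.a. zymosan (500 μg in 25 μL saline) into left knee; contralateral knee got vehicle. Synovial cavity washed twice with 150 μL PBS/10 mM EDTA at 6 and 24 h; washes spun 400g 10 min, 4 °C. Cytokines measured by sandwich ELISA, LTB4/PGE2 by EIA (pg/mL); six mice/group, two experiments.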

[12] = tested on: Mus musculus; assay: Antiinflammatory activity in C57BL/6 mouse assessed as inhibition of zymosan-induced PGE2 production in cell-free supernatant of knee joint synovial washes at 7 mg/kg, po administered 1 hr prior to zymosan challenge measured at 6 to 24 hrs by immunosorbent assay; format: functional, organism-based; method in brief: as §3
[13] = tested on: Neutrophil; assay: Antiinflammatory activity in C57BL/6 mouse neutrophils assessed as inhibition of CXCL1/KC-induced neutrophil chemotaxis at 0.1 to 1 uM preincubated for 1 hr followed by CXCL1/KC-induction measured after 1 hr by Wright-Giemsa staining-based light microscopic method; format: functional, cell-based
Method in brief: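 Bone marrow neutrophils from C57BL/6 femurs, purified on a 65%/72% Percoll gradient (~85−90% purity). 10^5 cells preincubated 1 h with compound or medium, then placed in a 48-well Boyden chamber over CXCL-1/KC (250 nM) across a 5 μm polycarbonate filter, 60 min at 37 °C, 5% CO2. Filter Wright-Giemsa stained; migrated cells counted in 15 fields; quadruplicate wells.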

[14] = Cytotoxicity against mouse J774A.1 cells assessed as cell viability at 0.01 to 100 uM after 20 hrs by Alamar Blue assay relative to control; format: toxicity, J774.A1; conditions: read-out: Activity
Method in brief: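 J774A.1 cells at 2.5 × 10^5 cells/well, 24 h pre-incubation at 37 °C, 5% CO2; fresh medium with or without Tween 20 (3%) or compound (0.01−100 μM), quadruplicate; 20 h incubation, then Alamar Blue added for 4 h; fluorescence read at ex 555/em 585 nm.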

[15] = tested on: J774.A1; assay: Antiinflammatory activity in mouse J774A.1 cells assessed as inhibition of zymosan and IFNgamma-induced IL6 production in cell-free supernatant at 0.1 to 10 uM preincubated for 1 hr followed by zymosan and IFNgamma addition measured after 24 hrs by sandwich ELISA; format: functional, cell-based
Method in brief: (§4)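 J774A.1 macrophages (1 × 10^5/well, RPMI/10% FBS) adhered 24 h, preincubated 1 h with compound (0.1−10 μM) or dexamethasone (1 μM), then stimulated with zymosan (10 μg per 10^5 cells) and/or IFN-γ (25 U/mL) for 24 h. Supernatant IL-6 by sandwich ELISA; nitrite by Griess reaction at 540 nm. Quadruplicate wells, two experiments.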

[16] = tested on: J774.A1; assay: Antiinflammatory activity in mouse J774A.1 cells assessed as inhibition of zymosan and IFNgamma-induced nitric oxide production at 10 uM preincubated for 1 hr followed by zymosan and IFNgamma addition measured after 24 hrs by colorimetric Griess test; format: functional, cell-based; method in brief: as §4

Structure (SMILES): COC(=O)c1cc(O)c(O)c(O)c1 [GALLIC ACID METHYL ESTER]
- inhibition [1]: Active
- inhibition [2]: Active
- inhibition [3]: Active
- Activity [4]: Active
- inhibition in vivo at 7 mg/kg [5]: 49%
- inhibition in vivo at 7 mg/kg [6]: 64%
- inhibition in vivo at 7 mg/kg [7]: 74%
- inhibition [8]: Active
- inhibition [9]: Active
- inhibition [10]: Active
- inhibition [11]: Active
- inhibition [12]: Active
- inhibition [13]: Active
- viability at 20 h, up to 100 µM [14]: ≥ 95%
- inhibition [15]: Active
- inhibition [16]: Active
